In PubChem BioAssay AID1229 (Sanford-Burnham Center for Chemical Genomics, 2008):
Out of some 190,000 compounds screened, about 10 (0.005%) were called active. The entries come from a sample that favours actives as a whole. Values without a mark were called inactive.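 Rule for the calls: active = diaphorase activity raised at least twofold by the compound at 20 µM; inactive = activation factor below 2.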

test: compounds boosting diaphorase resazurin reduction – biochemical, uHTS, resorufin fluorescence, counter-screen for diaphorase-coupled primary assays, primary screen (AID 1229); details: Diaphorase/resazurin coupled assay, 16 min, at 20 µM, stronger effect = higher value, 1 = vehicle wells, 0 = NADH-free wells
Method in brief: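 test system = bacterial diaphorase enzyme (C. kluyveri) | quantity = enzyme 0.07 U/mL final | reagent = NADH substrate 0.114 mM plus resazurin dye 0.1 mM, final | incubation = 16 min enzyme reaction, ambient temperature | buffer or medium = HEPES pH 7.4 buffer with MgCl2 and Tween 20 | signal = fluorescence of resorufin, 544 nm excitation, 590 nm emission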

Q: For NC1=NC(=O)C(Cc2cccc(Cl)c2Cl)S1 (stereo not given), which activation factor is on record?
A: 1

Q: With O=C(NC(=S)Nc1ccc2oc(=O)ccc2c1)c1ccc(-c2cccc(Cl)c2Cl)o1 as the compound, how does the activation factor read?
A: 1.1

Q: Which activation factor does the source give for Cc1ccc(NC(=O)OCCNC(=O)c2ccncc2)cc1 here?
A: 1

Q: With CCN(CC)CCOCCOc1ccc(Cl)c2ccccc12 as the compound, how does the activation factor read?
A: 0.8

Q: With O=C(NNC(=S)Nc1ccccc1)c1cccc(S(=O)(=O)N2CCOCC2)c1 as the compound, how does the activation factor read?
A: 0.9

Q: With CCOc1ccc(C(C)=O)cc1COC(=O)c1cnc(Cl)c(Cl)c1 as the compound, how does the activation factor read?
A: 0.8

Q: For CC(=O)Nc1ccc(S(=O)(=O)Nc2ccc(-c3ccc4nnc(C)n4n3)cc2)cc1, which activation factor is on record?
A: 1.1

Q: With O=C(c1ccc(F)cc1)n1cc(C(=S)N2CCOCC2)c2ccccc21 as the compound, how does the activation factor read?
A: 1

Q: With CCCCC(=O)Nc1ccc(C(=O)Nc2cc(C(F)(F)F)ccc2Cl)cc1 as the compound, how does the activation factor read?
A: 1

Q: Which activation factor does the source give for Cc1cc(C)cc(OCC(=O)NNC(=O)CCN2C(=O)c3ccccc3C2=O)c1 here?
A: 0.9

Q: With O=C(Nc1ccc(F)cc1)N1CCN(c2ccc(F)cc2)CC1 as the compound, how does the activation factor read?
A: 0.9

Q: For Cc1ccc(NC(=S)N(CCCN2CCCC2)Cc2cccn2Cc2ccc(Cl)cc2)cc1, which activation factor is on record?
A: 1

Q: Which activation factor does the source give for CCOc1ccc(Oc2nc(C)cc(OC)n2)nn1 here?
A: 0.9

Q: Which activation factor does the source give for C/C(=N\NC(=O)CNC(=O)C(c1ccccc1)c1ccccc1)c1ccc(C)cc1 here?
A: 0.9

Q: For NC1=NN(c2cccc(C(=O)O)c2)C(=O)C1, which activation factor is on record?
A: 0.9

Q: Which activation factor does the source give for CO/N=C(\N)c1ccc([N+](=O)[O-])cc1 here?
A: 0.9

Q: With Cc1ccc(S(=O)(=O)Cc2cc(-c3ccc(Cl)cc3)no2)cc1 as the compound, how does the activation factor read?
A: 0.8

Q: With O=C(CCc1n[nH]c(=O)[nH]c1=O)N/N=C/c1ccc(Br)o1 as the compound, how does the activation factor read?
A: 1

Q: For CCOC(=O)c1c(/N=C/c2cc(C)ccc2O)sc2c1CCC2, which activation factor is on record?
A: 1

Q: Which activation factor does the source give for O=C(CCC(=O)NNc1nc2ccccc2c2nc(-c3ccccc3)nn12)NCCCN1CCCC1=O here?
A: 0.8

Q: With COC(=O)/C(C#N)=C/c1occc1C as the compound, how does the activation factor read?
A: 0.9

Q: For CC(C)CCN1CCN(Cc2ccc(C(F)(F)F)cc2)CC1CCO (stereo not given), which activation factor is on record?
A: 1

Q: For Cc1cccc(C)c1NC(=O)CNC(=O)Cc1ccc(Br)cc1, which activation factor is on record?
A: 0.9

Q: For Oc1c(Br)cccc1/C=N/Nc1c(F)c(F)c(F)c(F)c1F, which activation factor is on record?
A: 1

Q: Which activation factor does the source give for Nc1[nH]c(=S)nc2nc(-c3ccccc3)c(-c3ccccc3)nc12 here?
A: 0.8

Q: For COc1cccc(CC2(CO)CCN(Cc3cnc(-c4cccc(C)c4)nc3)CC2)c1, which activation factor is on record?
A: 0.7

Q: For O=C(Cc1cccs1)Nc1nnc(SCc2ccc(F)cc2)s1, which activation factor is on record?
A: 0.9

Q: Which activation factor does the source give for O=C1CC(=O)Nc2cc(S(=O)(=O)N3CCN(c4cccc(C(F)(F)F)c4)CC3)ccc2N1 here?
A: 1

Q: For Cc1ccc(C(=O)N/C(=C\c2cccs2)C(=O)NCCc2ccccn2)cc1C, which activation factor is on record?
A: 0.7

Q: Which activation factor does the source give for COc1ccc(N2CCN(C(=O)/C(C#N)=C/c3ccccc3)CC2)cc1 here?
A: 1

Q: For O=C(CSc1ccc(-c2ccccc2)nn1)NCC1CCCO1 (stereo not given), which activation factor is on record?
A: 1.1

Q: For CSc1cc(C)[nH]c(=O)n1, which activation factor is on record?
A: 0.9

Q: For C=CCn1c(COc2ccc(F)cc2)nnc1SCC(=O)Nc1cccc(S(N)(=O)=O)c1, which activation factor is on record?
A: 1.1

Q: For COc1ccc(C)cc1Nc1nc(-c2c(C)[nH]c3ccccc23)cs1, which activation factor is on record?
A: 0.9

Q: Which activation factor does the source give for Cc1cccc2cc3c(N)c(C(=O)N4CCCc5ccccc54)sc3nc12 here?
A: 0.8

Q: For Cn1c(=O)cc(OCC(=O)N2CCN(c3ccccc3F)CC2)c2ccccc21, which activation factor is on record?
A: 0.9

Q: For CN1C=CC=C/C1=C1\SC(=S)N(Cc2ccccc2)C1=O, which activation factor is on record?
A: 1

Q: With Cc1ccccc1CN1C[C@@H]2C[C@@H](c3ccc4nsnc4c3)N3CCC[C@@]23C1=O as the compound, how does the activation factor read?
A: 0.8

Q: For COc1ccc(-c2csc(-c3cccs3)n2)cc1OC, which activation factor is on record?
A: 0.8

Q: For Cc1ccc(NC2=C(Cl)C(=O)OC2OC(=O)c2ccccc2C)cc1 (stereo not given), which activation factor is on record?
A: 0.9

Q: Which activation factor does the source give for CNC(=S)NNC(=O)c1cccn(Cc2ccccc2)c1=O here?
A: 1

Q: Which activation factor does the source give for C=C(C)c1cccc(C(C)(C)NC(=O)NC2CCCC2)c1 here?
A: 0.9

Q: Which activation factor does the source give for O=C(c1ccc2c(c1)N(Cc1ccc(F)cc1)C(=O)c1ccccc1S2(=O)=O)N1CCN(c2ccccn2)CC1 here?
A: 0.8

Q: For O=c1[nH]c2cccnc2n(CCNc2ncc(C(F)(F)F)cc2Cl)c1=O, which activation factor is on record?
A: 0.8

Q: For N#Cc1c(NC(=O)C2CCCO2)sc2c1CCCCC2 (stereo not given), which activation factor is on record?
A: 1

Q: Which activation factor does the source give for CC(C)=CCCC1(C)C=Cc2c(ccc3c2[nH]c2cc(O)c(C)cc23)O1 (stereo not given) here?
A: 0.8

Q: For Cc1cc(NS(=O)(=O)c2ccc(NC(=O)c3cccc(OC(F)F)c3)cc2)nc(C)n1, which activation factor is on record?
A: 1

Q: For Cn1c(SCC(=O)Nc2ccc(Br)cc2F)nnc1-c1ccco1, which activation factor is on record?
A: 0.9

Q: With CCCCn1c(N)c(N2CCOCC2)c(=O)n(CC(=O)NCCc2ccccc2)c1=O as the compound, how does the activation factor read?
A: 1

Q: For COc1ccc(/C=C/C(=O)c2ccc(NS(=O)(=O)c3ccc(C)cc3)cc2)cc1O, which activation factor is on record?
A: 0.7

Q: With Cc1cc(Cl)ccc1C(=O)C1CCCN(C(=O)CCN2CCCO2)C1 (stereo not given) as the compound, how does the activation factor read?
A: 1

Q: With Cc1ccc(OCCOCCOc2ccc(Br)cc2/C=N\NC(=O)c2ccncc2)cc1 as the compound, how does the activation factor read?
A: 0.8

Q: For COC(=O)/C=C\C(=O)Nc1cccc([N+](=O)[O-])c1, which activation factor is on record?
A: 1.1

Q: For CCOc1ccc(/C=C(/NC(=O)c2ccccc2)C(=O)NCCC(=O)O)cc1, which activation factor is on record?
A: 0.9

Q: Which activation factor does the source give for COc1cc2[nH]c(=S)n(Cc3ccc(F)cc3)c(=O)c2cc1OC here?
A: 0.9

Q: With CCOc1ccc(C(=O)NC(=S)Nc2ccc(N3CCOCC3)c(Cl)c2)cc1[N+](=O)[O-] as the compound, how does the activation factor read?
A: 0.8

Q: For CC1=C[C@H]2Cc3cc(C)cc(C)c3S(=O)(=O)[C@@H]2C=C1, which activation factor is on record?
A: 0.9

Q: With NC(N)=N/N=C/c1ccc(Cl)c([N+](=O)[O-])c1 as the compound, how does the activation factor read?
A: 1

Q: With C/C=C/c1ccc(OCCCCN2CCC(C)CC2)c(OC)c1 as the compound, how does the activation factor read?
A: 1

Q: With CCn1c(COc2c(C)cccc2C)nnc1SCc1nc2ccccc2c(=O)[nH]1 as the compound, how does the activation factor read?
A: 0.7

Q: Which activation factor does the source give for Cc1ccc(NC(=O)NNC(=O)c2sccc2-n2cccc2)cc1 here?
A: 1

Q: For O=C(Nc1ccc(Cl)cn1)c1ccc2c(c1)OCCO2, which activation factor is on record?
A: 1

Q: For COc1ccc(O)c(C(=O)c2cnc3c(c2)c(-c2ccc(F)cc2)c(C#N)c(=O)n3C)c1, which activation factor is on record?
A: 0.9

Q: With O=C(/C=C/c1ccc2c(c1)OCO2)NCc1cn2cc(Cl)ccc2n1 as the compound, how does the activation factor read?
A: 1.1

Q: For CCCCOc1ccc(C(=O)N/C(=C/C=C/c2ccccc2)C(=O)N2CCOCC2)cc1, which activation factor is on record?
A: 0.8

Q: Which activation factor does the source give for C/C(=N\NS(=O)(=O)c1ccc(Cl)cc1)c1ccc(NC(=O)c2ccco2)cc1 here?
A: 0.8

Q: For CC1CCCCC1NC(=O)COC(=O)Cc1ccc(Br)cc1 (stereo not given), which activation factor is on record?
A: 0.9

Q: Which activation factor does the source give for COc1cccc(CNC(=O)c2n[nH]c3ccccc23)c1 here?
A: 1

Q: With Cc1cccc(OCCNC(=O)CSc2ccc(C(F)(F)F)cc2[N+](=O)[O-])c1 as the compound, how does the activation factor read?
A: 0.9

Q: For COc1cc(NC(=O)CSc2nnc3ccc(-c4ccncc4)nn23)cc(OC)c1, which activation factor is on record?
A: 0.8

Q: For NC(=O)C[C@@H]1NC(=O)CNC(=O)c2cc([N+](=O)[O-])cc(I)c2NCCC(C(N)=O)NC1=O (stereo not given in full), which activation factor is on record?
A: 1.1

Q: With CCCc1nnc(SCC(=O)N2C(C)CCCC2C)n1CC (stereo not given) as the compound, how does the activation factor read?
A: 0.9

Q: With COCC1CCCN(Cc2cn[nH]c2-c2cc3ccccc3o2)C1 (stereo not given) as the compound, how does the activation factor read?
A: 0.9

Q: For CCCn1c(=O)c2c(C(F)(F)F)cc(-c3cccs3)nc2n(CCC)c1=O, which activation factor is on record?
A: 1

Q: For Cc1ccc(S(=O)(=O)N(CC(=O)NN=C2CCN(C)CC2)c2ccc(F)cc2)cc1, which activation factor is on record?
A: 0.9

Q: With CC(=O)NCCn1c(SCC(=O)Nc2ccc(C)cc2)nc2ccccc2c1=O as the compound, how does the activation factor read?
A: 0.9

Q: For O=C(O)COc1ccc(/C=N/O)cc1Br, which activation factor is on record?
A: 0.9

Q: With CC(=O)C1=C(O)C(=O)N(c2cccnc2)C1c1ccc([N+](=O)[O-])cc1 (stereo not given) as the compound, how does the activation factor read?
A: 0.9

Q: With CCCN=C1NC(=O)C(CC(=O)NCCc2ccc(OC)c(OC)c2)S1 (stereo not given) as the compound, how does the activation factor read?
A: 0.9

Q: Which activation factor does the source give for CCn1c(SCC(=O)Nc2ccc(C)cc2)nc2nc3c(cc2c1=O)CCCC3 here?
A: 0.9

Q: Which activation factor does the source give for CCOC(=O)C1CCN(C(=O)c2ccccc2N(C)S(=O)(=O)c2ccccc2)CC1 here?
A: 1

Q: With Cc1ccc2c(c1)C(c1ccccc1)N(C(=O)c1ccc(S(=O)(=O)N3CCOCC3)cc1)CC(=O)N2 (stereo not given) as the compound, how does the activation factor read?
A: 1

Q: With CCN(CC(=O)NCCc1ccccc1)S(=O)(=O)c1ccccc1 as the compound, how does the activation factor read?
A: 1

Q: With COC(=O)N/N=C/c1ccc(-c2ccc(Cl)c(Cl)c2)o1 as the compound, how does the activation factor read?
A: 0.9

Q: With O=C(NC(=S)Nc1ccc(S(=O)(=O)Nc2ncccn2)cc1)c1cccc(Br)c1 as the compound, how does the activation factor read?
A: 0.9

Q: For O=C1NCC(=O)N(Cc2ccccc2)/C1=C/c1ccccc1, which activation factor is on record?
A: 1

Q: Which activation factor does the source give for CC(C)(C)NC(=O)C(=O)NCc1ccncc1 here?
A: 0.9

Q: For CC(C)Oc1c(Br)cc(Br)cc1/C=N/NC(N)=S, which activation factor is on record?
A: 1

Q: Which activation factor does the source give for CC(=O)Nc1ccc(-c2csc(NC=C3C(=O)OC(C)(C)OC3=O)n2)cc1 here?
A: 0.9

Q: For O=C(C1CC1)N1N=C2CCCCC2C1(O)C(F)(F)F (stereo not given), which activation factor is on record?
A: 0.9

Q: With CN1C(=O)/C(=C/c2ccc(C(=O)NC3CCCC3)cc2)Oc2ccccc21 as the compound, how does the activation factor read?
A: 1

Q: For CCOc1ccc(N2C(=O)CN(c3cccc4ccccc34)C2=S)cc1, which activation factor is on record?
A: 1

Q: Which activation factor does the source give for Cc1cc(C)cc(OCC(=O)NCc2cc(C)nc3ccccc23)c1 here?
A: 1

Q: With CC(C(=O)O)n1cnc2sc3c(c2c1=O)CCCC3 (stereo not given) as the compound, how does the activation factor read?
A: 0.9

Q: For CC(C)CNC(=O)/C=C/C(=O)O, which activation factor is on record?
A: 1

Q: With Cc1ccc(N(Cc2cc3ccccc3[nH]c2=O)C(=O)c2cccs2)cc1 as the compound, how does the activation factor read?
A: 0.9

Q: For Cc1ccccc1C(CC(=O)c1cccs1)C(C#N)C#N (stereo not given), which activation factor is on record?
A: 0.9

Q: With CCCN(CC(=O)Nc1ccc(OC)c(OC)c1)CC(=O)Nc1ccc(F)c(F)c1F as the compound, how does the activation factor read?
A: 0.9

Q: With CN(C(=O)CSc1nnc(-c2n[nH]c3ccccc23)o1)c1ccccc1 as the compound, how does the activation factor read?
A: 0.8

Q: With NS(=O)(=O)c1ccc(NC(=S)NNC(=O)c2cccs2)cc1 as the compound, how does the activation factor read?
A: 0.8
